Measured values reported in ChEMBL document CHEMBL5058577, “EUbOPEN Chemogenomics Library 2 (Multiplex)” (2022).

System: U2OS
Assay: Multiplex assay against U2OS
Format: toxicity, cell-based
Conditions: human
Procedure, shortened: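 Hoechst33342, BioTracker Green Microtubule Cytoskeleton Dye, MitoTracker Red and Annexin V Alexa Fluor 680 were added to live cells at seeding, and imaging on a CQ1 microscope at 37°C and 5% CO2 followed compound addition. Gating by CellPathfinder machine learning separated cells into Hoechst high-intensity objects or normal cells, then normal cells into healthy, pyknosed or fragmented nuclei, then pyknosed cells into mitotic or apoptotic. Per cents of healthy-nucleus cells are reported for the tubulin, mitochondrial-mass and membrane-permeability phenotypes.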

[1] = 12 h, 1 µM, compound concentration 1 uM, replicate 1
[2] = 12 h, 1 µM, compound concentration 1 uM, replicate 2
[3] = 12 h, 10 µM, compound concentration 10 uM, replicate 1
[4] = 12 h, 10 µM, compound concentration 10 uM, replicate 2
[5] = 24 h, 1 µM, compound concentration 1 uM, replicate 1
[6] = 24 h, 1 µM, compound concentration 1 uM, replicate 2
[7] = 24 h, 10 µM, compound concentration 10 uM, replicate 1
[8] = 24 h, 10 µM, compound concentration 10 uM, replicate 2
[9] = 48 h, 1 µM, compound concentration 1 uM, replicate 1
[10] = 48 h, 1 µM, compound concentration 1 uM, replicate 2
[11] = 48 h, 10 µM, compound concentration 10 uM, replicate 1
[12] = 48 h, 10 µM, compound concentration 10 uM, replicate 2

With `CSCC[C@H](NC=O)C(=O)N[C@@H](CC(C)C)C(=O)N[C@@H](Cc1ccccc1)C(=O)O` the “Population Apoptotic (%)” value [1] was 73%, the “Population Fragmented Nuclei (%)” value [1] was 29% and the “Population Mitochondria Different-Phenotype (%)” value [1] was 4%. For the same compound, the “Population Mitotic Cells (%)” value [1] was 26%, the “Total Cell Count” value [1] was 254 and the “Population Apoptotic (%)” value [2] was 100%. The “Population Fragmented Nuclei (%)” value [2] was 17%, the “Population Healthy Nuclei (%)” value [2] was 75% and the “Population Mitochondria Different-Phenotype (%)” value [2] was 3%. The “Population Mitotic Cells (%)” value [2] was 0%, the “Total Cell Count” value [2] was 135 and the “Population Apoptotic (%)” value [3] was 69%. For the same compound, the “Population Fragmented Nuclei (%)” value [3] was 23%, the “Population Healthy Nuclei (%)” value [3] was 70% and the “Population Mitochondria Different-Phenotype (%)” value [3] was 1%. The “Population Mitotic Cells (%)” value [3] was 30%, the “Total Cell Count” value [3] was 202 and the “Population Apoptotic (%)” value [4] was 90%. The “Population Fragmented Nuclei (%)” value [4] was 16%, the “Population Healthy Nuclei (%)” value [4] was 74% and the “Population Membrane Permeable-Phenotype (%)” value [4] was 4%. The “Population Mitochondria Different-Phenotype (%)” value [4] was 2%, the “Total Cell Count” value [4] was 123 and the “Population Apoptotic (%)” value [5] was 91%. For the same compound, the “Population Fragmented Nuclei (%)” value [5] was 24%, the “Population Mitochondria Different-Phenotype (%)” value [5] was 3% and the “Population Mitotic Cells (%)” value [5] was 8%. For the same compound, the “Total Cell Count” value [5] was 288, the “Population Apoptotic (%)” value [6] was 90% and the “Population Fragmented Nuclei (%)” value [6] was 17%. For the same compound, the “Population Healthy Nuclei (%)” value [6] was 75%, the “Population Mitochondria Different-Phenotype (%)” value [6] was 0% and the “Total Cell Count” value [6] was 147. For the same compound, the “Population Apoptotic (%)” value [7] was 76%, the “Population Fragmented Nuclei (%)” value [7] was 23% and the “Population Healthy Nuclei (%)” value [7] was 68%. The “Population Mitochondria Different-Phenotype (%)” value [7] was 1%, the “Population Mitotic Cells (%)” value [7] was 23% and the “Total Cell Count” value [7] was 247. For the same compound, the “Population Apoptotic (%)” value [8] was 100%, the “Population Fragmented Nuclei (%)” value [8] was 19% and the “Population Healthy Nuclei (%)” value [8] was 70%. The “Population Membrane Permeable-Phenotype (%)” value [8] was 8%, the “Population Mitochondria Different-Phenotype (%)” value [8] was 2% and the “Population Mitotic Cells (%)” value [8] was 0%. For the same compound, the “Total Cell Count” value [8] was 147, the “Population Fragmented Nuclei (%)” value [9] was 16% and the “Population Healthy Nuclei (%)” value [9] was 75%. For the same compound, the “Population Membrane Permeable-Phenotype (%)” value [9] was 4%, the “Population Mitochondria Different-Phenotype (%)” value [9] was 3% and the “Population Mitotic Cells (%)” value [9] was 15%. For the same compound, the “Total Cell Count” value [9] was 411, the “Population Fragmented Nuclei (%)” value [10] was 18% and the “Population Healthy Nuclei (%)” value [10] was 68%. The “Population Mitochondria Different-Phenotype (%)” value [10] was 1%, the “Population Mitotic Cells (%)” value [10] was 3% and the “Total Cell Count” value [10] was 202. For the same compound, the “Population Apoptotic (%)” value [11] was 90%, the “Population Fragmented Nuclei (%)” value [11] was 20% and the “Population Healthy Nuclei (%)” value [11] was 70%. The “Population Membrane Permeable-Phenotype (%)” value [11] was 4%, the “Population Mitochondria Different-Phenotype (%)” value [11] was 2% and the “Population Mitotic Cells (%)” value [11] was 9%. The “Total Cell Count” value [11] was 362, the “Population Apoptotic (%)” value [12] was 100% and the “Population Fragmented Nuclei (%)” value [12] was 53%. The “Population Healthy Nuclei (%)” value [12] was 25%, the “Population Membrane Permeable-Phenotype (%)” value [12] was 80% and the “Population Mitochondria Different-Phenotype (%)” value [12] was 50%. For the same compound, the “Population Mitotic Cells (%)” value [12] was 0% and the “Total Cell Count” value [12] was 41.
In the case of `Cc1nc2ccc(Oc3ccc(F)cc3)cc2c(=O)n1C[C@H]1CCCN(C(C)C)C1.Cl`, the “Population Apoptotic (%)” value [1] is reported as 83%, the “Population Fragmented Nuclei (%)” value [1] is reported as 25% and the “Population Healthy Nuclei (%)” value [1] is reported as 64%. For the same compound, the “Population Hoechst High Intensity Objects (%)” value [1] was 3%, the “Population Membrane Permeable-Phenotype (%)” value [1] was 9% and the “Population Mitochondria Different-Phenotype (%)” value [1] was 3%. The “Population Mitotic Cells (%)” value [1] was 16%, the “Population Normal (%)” value [1] was 96% and the “Population Pyknosed Nuclei (%)” value [1] was 10%. The “Population Tubulin-Different-Phenotype (%)” value [1] was 7%, the “Total Cell Count” value [1] was 244 and the “Population Apoptotic (%)” value [2] was 60%. The “Population Fragmented Nuclei (%)” value [2] was 14%, the “Population Healthy Nuclei (%)” value [2] was 81% and the “Population Hoechst High Intensity Objects (%)” value [2] was 1%. The “Population Membrane Permeable-Phenotype (%)” value [2] was 17%, the “Population Mitochondria Different-Phenotype (%)” value [2] was 7% and the “Population Mitotic Cells (%)” value [2] was 40%. For the same compound, the “Population Normal (%)” value [2] was 98%, the “Population Pyknosed Nuclei (%)” value [2] was 4% and the “Population Tubulin-Different-Phenotype (%)” value [2] was 9%. The “Total Cell Count” value [2] was 125, the “Population Apoptotic (%)” value [3] was 65% and the “Population Fragmented Nuclei (%)” value [3] was 25%. The “Population Healthy Nuclei (%)” value [3] was 59%, the “Population Hoechst High Intensity Objects (%)” value [3] was 3% and the “Population Membrane Permeable-Phenotype (%)” value [3] was 58%. The “Population Mitochondria Different-Phenotype (%)” value [3] was 61%, the “Population Mitotic Cells (%)” value [3] was 35% and the “Population Normal (%)” value [3] was 96%. For the same compound, the “Population Pyknosed Nuclei (%)” value [3] was 15%, the “Population Tubulin-Different-Phenotype (%)” value [3] was 63% and the “Total Cell Count” value [3] was 268. For the same compound, the “Population Apoptotic (%)” value [4] was 78%, the “Population Fragmented Nuclei (%)” value [4] was 24% and the “Population Healthy Nuclei (%)” value [4] was 58%. For the same compound, the “Population Hoechst High Intensity Objects (%)” value [4] was 4%, the “Population Membrane Permeable-Phenotype (%)” value [4] was 25% and the “Population Mitochondria Different-Phenotype (%)” value [4] was 75%. The “Population Mitotic Cells (%)” value [4] was 21%, the “Population Normal (%)” value [4] was 95% and the “Population Pyknosed Nuclei (%)” value [4] was 17%. The “Population Tubulin-Different-Phenotype (%)” value [4] was 47%, the “Total Cell Count” value [4] was 86 and the “Population Apoptotic (%)” value [5] was 78%. The “Population Fragmented Nuclei (%)” value [5] was 23%, the “Population Healthy Nuclei (%)” value [5] was 65% and the “Population Hoechst High Intensity Objects (%)” value [5] was 4%. For the same compound, the “Population Membrane Permeable-Phenotype (%)” value [5] was 7%, the “Population Mitochondria Different-Phenotype (%)” value [5] was 5% and the “Population Mitotic Cells (%)” value [5] was 21%. For the same compound, the “Population Normal (%)” value [5] was 95%, the “Population Pyknosed Nuclei (%)” value [5] was 10% and the “Population Tubulin-Different-Phenotype (%)” value [5] was 4%. The “Total Cell Count” value [5] was 276, the “Population Apoptotic (%)” value [6] was 80% and the “Population Fragmented Nuclei (%)” value [6] was 21%. The “Population Healthy Nuclei (%)” value [6] was 71%, the “Population Hoechst High Intensity Objects (%)” value [6] was 2% and the “Population Membrane Permeable-Phenotype (%)” value [6] was 11%. The “Population Mitochondria Different-Phenotype (%)” value [6] was 9%, the “Population Mitotic Cells (%)” value [6] was 20% and the “Population Normal (%)” value [6] was 97%. For the same compound, the “Population Pyknosed Nuclei (%)” value [6] was 6%, the “Population Tubulin-Different-Phenotype (%)” value [6] was 8% and the “Total Cell Count” value [6] was 146. The “Population Apoptotic (%)” value [7] was 77%, the “Population Fragmented Nuclei (%)” value [7] was 25% and the “Population Healthy Nuclei (%)” value [7] was 57%. For the same compound, the “Population Hoechst High Intensity Objects (%)” value [7] was 4%, the “Population Membrane Permeable-Phenotype (%)” value [7] was 37% and the “Population Mitochondria Different-Phenotype (%)” value [7] was 63%. For the same compound, the “Population Mitotic Cells (%)” value [7] was 22%, the “Population Normal (%)” value [7] was 95% and the “Population Pyknosed Nuclei (%)” value [7] was 16%. For the same compound, the “Population Tubulin-Different-Phenotype (%)” value [7] was 47%, the “Total Cell Count” value [7] was 297 and the “Population Apoptotic (%)” value [8] was 76%. The “Population Fragmented Nuclei (%)” value [8] was 22%, the “Population Healthy Nuclei (%)” value [8] was 52% and the “Population Hoechst High Intensity Objects (%)” value [8] was 6%. For the same compound, the “Population Membrane Permeable-Phenotype (%)” value [8] was 22%, the “Population Mitochondria Different-Phenotype (%)” value [8] was 62% and the “Population Mitotic Cells (%)” value [8] was 23%. For the same compound, the “Population Normal (%)” value [8] was 93%, the “Population Pyknosed Nuclei (%)” value [8] was 24% and the “Population Tubulin-Different-Phenotype (%)” value [8] was 40%. For the same compound, the “Total Cell Count” value [8] was 91, the “Population Apoptotic (%)” value [9] was 84% and the “Population Fragmented Nuclei (%)” value [9] was 19%. The “Population Healthy Nuclei (%)” value [9] was 69%, the “Population Hoechst High Intensity Objects (%)” value [9] was 1% and the “Population Membrane Permeable-Phenotype (%)” value [9] was 7%. The “Population Mitochondria Different-Phenotype (%)” value [9] was 5%, the “Population Mitotic Cells (%)” value [9] was 15% and the “Population Normal (%)” value [9] was 98%. The “Population Pyknosed Nuclei (%)” value [9] was 10%, the “Population Tubulin-Different-Phenotype (%)” value [9] was 4% and the “Total Cell Count” value [9] was 371. For the same compound, the “Population Apoptotic (%)” value [10] was 93%, the “Population Healthy Nuclei (%)” value [10] was 72% and the “Population Hoechst High Intensity Objects (%)” value [10] was 0%. For the same compound, the “Population Mitotic Cells (%)” value [10] was 6%, the “Population Normal (%)” value [10] was 99% and the “Population Pyknosed Nuclei (%)” value [10] was 7%. For the same compound, the “Population Tubulin-Different-Phenotype (%)” value [10] was 6%, the “Total Cell Count” value [10] was 213 and the “Population Apoptotic (%)” value [11] was 77%. For the same compound, the “Population Fragmented Nuclei (%)” value [11] was 29%, the “Population Healthy Nuclei (%)” value [11] was 54% and the “Population Hoechst High Intensity Objects (%)” value [11] was 5%. For the same compound, the “Population Membrane Permeable-Phenotype (%)” value [11] was 29%, the “Population Mitochondria Different-Phenotype (%)” value [11] was 36% and the “Population Mitotic Cells (%)” value [11] was 22%. For the same compound, the “Population Normal (%)” value [11] was 94%, the “Population Pyknosed Nuclei (%)” value [11] was 16% and the “Population Tubulin-Different-Phenotype (%)” value [11] was 23%. For the same compound, the “Total Cell Count” value [11] was 380, the “Population Apoptotic (%)” value [12] was 88% and the “Population Healthy Nuclei (%)” value [12] was 51%. The “Population Hoechst High Intensity Objects (%)” value [12] was 8%, the “Population Membrane Permeable-Phenotype (%)” value [12] was 27% and the “Population Mitochondria Different-Phenotype (%)” value [12] was 41%. The “Population Mitotic Cells (%)” value [12] was 11%, the “Population Normal (%)” value [12] was 91% and the “Population Pyknosed Nuclei (%)” value [12] was 19%. For the same compound, the “Population Tubulin-Different-Phenotype (%)” value [12] was 35% and the “Total Cell Count” value [12] was 103.
